TAAR1 antag – human TAAR1 antagonists, primary screen, Fluo-8 calcium fluorescence, CHO RD-HGA16 cells; inhibition, % at 3 µM; antagonist; actives 1.5% (n = 360,000); Trace amine-associated receptor 1 (Homo sapiens), Q96RJ0;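 active = inhibition above a per-plate cutoff, the mean inhibition of test compounds on that plate plus 3 SD, cut at about 49% in these data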;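 note: 0% = DMSO plus EC80 beta-PEA response and 100% = DMSO alone without agonist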
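Test system – hTAAR1-expressing CHO RD-HGA16 cells, Gα16-coupled · Also added – β-PEA at EC80 concentration, post-compound challenge · Compound – 3 µM, single point · Incubation – dye loading 75 min at 37 °C, then 30 min room temperature · Measured by – Fluo-8 intracellular calcium dye fluorescence, real-time kinetic reads · Benchmarks – vehicle and agonist controls · Replicates – singlicate, one well per test compound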
CHO parental Ca – ATP-evoked calcium signal inhibitors, parental CHO, primary screen, counter-screen for OX1R antagonist project, cell-based, fluorescence, Fluo-8 calcium dye; actives 0.63% (n = 330,000); inhibition, % at 5.6 µM; AID 463079, 2010; parental CHO-K1, ATP-induced calcium, Fluo-8 fluorescence;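 active = inhibition above that plate's mean sample inhibition plus 3 SD, cut at about 26% in these data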;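 note: 0% = ATP-challenged DMSO wells and 100% = DMSO wells without ATP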
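material = parental CHO cells | also added = ATP as calcium-mobilizing challenge | dosing = single point at 5.6 µM | detection = intracellular calcium via Fluo-8 no-wash fluorescent dye | read-out = % inhibition | benchmarks = low control ATP plus DMSO, high control DMSO only | repeats = one well per compound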
TAAR1 agonist – human TAAR1 agonists, primary screen, Fluo-8 calcium fluorescence, CHO RD-HGA16 cells | vehicle wells 0%, saturating PEA agonist 100% | actives 0.99% (n = 360,000) | activation, % at 3 µM;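 active = activation above the mean activation of all test compounds in the run plus 3 SD, cut at about 38% in these data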
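Assay system: CHO-derived RD-HGA16 cells with stable Gα16 and human TAAR1; timing: 17-24 h seeding, 75 min 37 °C dye, 30 min RT; read-out: % activation from peak over basal fluorescence ratio, DMSO-to-PEA scaled; measured by: kinetic Fluo-8 calcium fluorescence; benchmarks: low control DMSO, high control PEA (EC100); doses: 3 µM single concentration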
GPR7 antagonist – GPR7 receptor antagonists, primary screen, cell-based, fluorescence, single concentration; Neuropeptides B/W receptor type 1 (Homo sapiens), P48145; inhibition, % at 4.4 µM; actives 1.1% (n = 290,000); GPR7-expressing cells, fluorescence antagonist assay; in the data active = inhibition above about 16%, passing the limit was not always enough;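 note: cells stimulated with the agonist NPW; 0% = agonist with vehicle and 100% = vehicle without agonist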
Target sequence (P48145 whole entry, looked up): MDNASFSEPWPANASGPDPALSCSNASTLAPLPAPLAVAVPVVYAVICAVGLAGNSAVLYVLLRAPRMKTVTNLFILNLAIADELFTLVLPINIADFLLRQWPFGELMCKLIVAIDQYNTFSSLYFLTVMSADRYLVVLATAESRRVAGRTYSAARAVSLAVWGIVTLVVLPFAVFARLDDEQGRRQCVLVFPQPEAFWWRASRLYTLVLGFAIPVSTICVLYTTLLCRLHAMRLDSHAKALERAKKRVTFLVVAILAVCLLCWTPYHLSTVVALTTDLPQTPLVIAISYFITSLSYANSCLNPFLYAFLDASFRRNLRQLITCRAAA
OX1R antag-1 – OX1R (HCRTR1) antagonists, primary screen, fluorescence, CHO/OX1R cells, Fluo-8 calcium, orexin A; inhibition, % at 5 µM; Orexin/Hypocretin receptor type 1 (Homo sapiens), O43613; Fluo-8 calcium fluorescence; actives 0.43% (n = 330,000);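 active = inhibition above its plate's threshold, mean inhibition of all tested compounds on the plate plus 3 SD, cut at about 37% in these data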;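 note: 0% = orexin A challenge wells and 100% = SB-334867-A antagonist wells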
Target sequence (O43613 whole entry, looked up): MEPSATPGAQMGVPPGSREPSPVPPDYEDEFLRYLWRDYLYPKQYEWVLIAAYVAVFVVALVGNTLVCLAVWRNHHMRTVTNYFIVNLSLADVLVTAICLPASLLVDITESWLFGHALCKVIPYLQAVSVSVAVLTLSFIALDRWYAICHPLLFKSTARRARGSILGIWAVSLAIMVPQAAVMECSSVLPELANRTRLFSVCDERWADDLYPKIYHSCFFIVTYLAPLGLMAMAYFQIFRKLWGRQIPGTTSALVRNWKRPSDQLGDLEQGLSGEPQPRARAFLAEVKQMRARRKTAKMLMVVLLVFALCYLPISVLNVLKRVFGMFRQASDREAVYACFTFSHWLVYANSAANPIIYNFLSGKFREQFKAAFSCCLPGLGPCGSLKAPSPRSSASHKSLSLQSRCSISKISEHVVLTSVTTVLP
OX1R antag-2 – antagonists of human orexin 1 receptor (OX1R). Orexin/Hypocretin receptor type 1 (Homo sapiens), O43613. OX1R-expressing cells, FRET antagonist read-out. inhibition, % at 6.6 µM. actives 1.8% (n = 330,000); in the data active = inhibition mostly above about 38%, no sharp cut-off; inactive = mostly below about 40%;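 note: 0% = agonist challenge alone and 100% = reference antagonist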
TAAR1 ag conf – human TAAR1 agonists, retest of hits, confirmation, Fluo-8 calcium fluorescence, CHO RD-HGA16 cells; shares compounds with TAAR1 agonist; scaled: DMSO 0%, maximal phenethylamine 100%; activation, % at 3 µM; actives 82% (n = 2,400); AID 651783, 2012;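 active = activation above a cutoff set at the run's mean compound activation plus 3 SD, cut at about 39% in these data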
Ga16 nonsel ag – nonselective calcium mobilization agonists, CHO-Ga16 cells, counter-screen for hTAAR1 agonist project, cell-based, fluorescence, CHO-Ga16 parental line | shares compounds with TAAR1 agonist | activation, % at 3 µM | actives 50% (n = 2,400) | Fluo-8 calcium fluorescence; normalized to maximal ATP response, DMSO zero;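 active = activation above the run cutoff, the mean activation over all tested wells plus 3 SD, cut at about 12% in these data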;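 note: 0% = DMSO wells and 100% = maximal ATP response on the peak over basal ratio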
TAAR1 desensitize – TAAR1 desensitization by agonist hits, confirmation, counter-screen for TAAR1 agonist project, cell-based, fluorescence, tachyphylaxis. shares compounds with TAAR1 agonist. CHO RD-HGA16 hTAAR1, Fluo-8 calcium, beta-PEA response inhibition. inhibition, % at 3 µM. actives 46% (n = 2,400);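 active = inhibition above the run cutoff, the mean inhibition of all test compounds plus 3 SD, cut at about 49% in these data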;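 note: beta-PEA stimulus applied at its EC80; loss of beta-PEA calcium signal after compound pretreatment read as receptor desensitization; 0% = DMSO with beta-PEA at EC80 and 100% = DMSO alone without agonist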
Ga16 antag count – inhibition of ATP-evoked calcium response in CHO-Ga16 cells, counter-screen for TAAR1 agonist project, cell-based, fluorescence. shares compounds with TAAR1 agonist. CHO-Ga16 ATP-induced calcium, Fluo-8 fluorescence. inhibition, % at 3 µM. actives 39% (n = 2,400). AID 651952, 2012;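 active = inhibition above the plate's mean compound inhibition plus 3 SD, computed per plate, cut at about 22% in these data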;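 note: 0% = EC80 ATP with DMSO and 100% = DMSO wells without ATP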
An asterisk follows results filed as active; · = no result shown. Most compounds without a hit are left out; they make up all but 4.6% or so of the library.

SMILES | TAAR1 antag | CHO parental Ca | TAAR1 agonist | GPR7 antagonist | OX1R antag-1 | OX1R antag-2 | TAAR1 ag conf | Ga16 nonsel ag | TAAR1 desensitize | Ga16 antag count
S=C(Nc1cc(Cl)cc(Cl)c1)NC1CCN(Cc2ccccc2)CC1 | 20 | · | 64* | 13 | · | · | 58* | 32* | 53* | 46*
CSc1nc(N)nc(SCC(=O)c2ccc(C)cc2)c1C#N | 54* | -7 | 52* | 5 | 6 | 69* | 15 | 10 | 3 | 8
Cc1c(C(c2cccc(Br)c2)c2c(C)n(C)n(-c3ccccc3)c2=O)c(=O)n(-c2ccccc2)n1C | 4 | -18 | 6 | -5 | -36 | 16 | · | · | · | ·
O=C(Cc1c[nH]c2ccccc12)Nc1ccc(Nc2cccnc2)c(-c2ccc(OC(F)(F)F)cc2)c1 | 44 | · | 5 | · | · | · | · | · | · | ·
C#CC1(O)CCC2C3CCC4=Cc5oncc5CC4(C)C3CCC21C (stereo not drawn) | 65* | · | 51* | · | · | · | 62* | 31* | 70* | 35*
CCOc1cc(OCC)cc(C(=O)N2CCC[C@@H]2C(=O)N2CCC[C@H]2C(=O)NCc2ccccc2)c1 | -24 | · | 2 | · | · | · | · | · | · | ·
Cc1cc(N/N=C/c2ccc(O)cc2O)nc(N2CCOCC2)n1 | · | 1 | · | -10 | -16 | 14 | · | 4 | · | 9
CC(=O)NC1C(=O)N(CCc2ccccc2)c2ccc(Br)cc21 (stereo not drawn) | -22 | · | 11 | 22 | · | · | · | · | · | ·
Cc1cc2nc3n(c2cc1C)CC1CC(C(=O)NCCc2cccs2)N(C)C31 (stereo not drawn) | 69* | -8 | 101* | · | -8 | 23 | 81* | 2 | 71* | 8
COc1ccc(CCC2(C)NC(=O)N(C(C)C(=O)Nc3ccccc3F)C2=O)cc1 (stereo not drawn) | 3 | -10 | 1 | · | -19 | -3 | · | · | · | ·
Cn1nc(C(=O)OCC(=O)c2ccccc2)c2ccccc2c1=O | 20 | -25 | 5 | · | -17 | 4 | · | · | · | ·
CN(CC(=O)Nc1ccccc1C(F)(F)F)Cc1c(O)ccc2ccccc12 | -6 | -7 | 66* | -17 | -23 | 9 | 30 | 5 | 4 | 11
COc1ccc(F)cc1-c1cc(NC=O)c2ncc(-c3cccc(C(F)(F)F)c3)n2c1 | 26 | · | 12 | · | · | · | · | · | · | ·
Cc1cc(/C=C2/NC(=O)NC2=O)c(C)n1-c1sc2c(c1C#N)CCCC2 | -14 | -24 | 63* | -7 | -36 | 37 | 46* | 19* | -5 | -2
S=c1[nH]ccn1CCc1ccccc1 | 4 | -11 | 62* | 8 | -18 | 0 | 64* | 0 | 36 | 1
CC(C)c1cc(CN2C(C)COCC2C)cc(C(C)C)c1O (stereo not drawn) | -6 | · | 5 | · | · | · | · | · | · | ·
Cc1ccccc1CN1CCNC(=O)C1CC(=O)NCCN1CCCCC1=O (stereo not drawn) | -9 | -6 | 3 | -14 | -8 | 22 | · | · | · | ·
Cc1cc(C)c2c(=O)n(CC(=O)NC3CCCC3)sc2n1 | 48 | 4 | 57* | -9 | 8 | 1 | 62* | 34* | 59* | 39*
Cc1ccc(C(=O)NC(=S)NNC(=O)c2ccccc2)cc1 | 102* | 15 | 153* | -5 | 11 | 7 | 123* | 98* | 97* | 69*
COc1ccc(S(=O)(=O)NC2CC(C)(C)NC(C)(C)C2)c2ccccc12 | -19 | -1 | 3 | 3 | -13 | 4 | · | · | · | ·
CCC(=O)Nc1ccc(C(=O)Nc2ccc(Br)cc2F)cc1 | 83* | 2 | 75* | -13 | 7 | 5 | 14 | 3 | 11 | 13
C[C@H](NC(=O)[C@@H]1CSC2c3ccccc3C(=O)N21)C(=O)NCCc1ccccc1 (stereo partly drawn) | 15 | -16 | 68* | 18 | -11 | 13 | 81* | 0 | 41 | 6
O=C(O)c1ccc(N/N=C/c2ccc(-c3ccccc3Cl)o2)cc1 | 37 | 5 | 97* | -14 | -19 | -7 | 56* | 39* | 30 | 20
COc1ccc(NC(=O)CSc2ccccc2)c([N+](=O)[O-])c1 | -8 | -10 | 1 | -8 | -35 | 9 | · | · | · | ·
O=[N+]([O-])c1cccc(COc2ccc(CO)cc2)c1 | 0 | · | 0 | · | · | · | · | · | · | ·
SMILES | TAAR1 antag | CHO parental Ca | TAAR1 agonist | GPR7 antagonist | OX1R antag-1 | OX1R antag-2 | TAAR1 ag conf | Ga16 nonsel ag | TAAR1 desensitize | Ga16 antag count
CN(C)NC1=CC(=[N+]2CCCC2)CC(C)(C)C1 | -7 | 1 | 1 | -2 | -1 | 23 | · | · | · | ·
OCCNCc1cc(Br)ccc1OCc1ccc(Cl)cc1Cl | -7 | · | 56* | 21 | · | · | 79* | 49* | 51* | 41*
COC(=O)C1=C(C)N(Cc2cccc(C(F)(F)F)c2)C(=NCC2CC2)NC1c1cccc(F)c1 (stereo not drawn) | 97* | · | 131* | · | · | · | 104* | 70* | 92* | 81*
Cc1ccc(OC(C)C(=O)Nc2ccc(S(=O)(=O)N3CCOCC3)cc2)cc1 (stereo not drawn) | 26 | 10 | 66* | 15 | 11 | 0 | 77* | 51* | 42 | 33*
Cc1ccc(-c2nc(C)c(C(=O)O)s2)cc1 | -10 | 0 | 14 | -8 | -7 | 13 | · | · | · | ·
COC(=O)[C@]12C[C@H](CC(=O)N3CCN(C(=O)C4CC4)CC3)C(=O)N(CCC3=CCCCC3)C1=C[C@H](COCc1ccccc1)O[C@@H]2C | -4 | · | 0 | · | · | · | · | · | · | ·
COc1ccc(CNC(=O)/C=C/[C@H]2O[C@@H](n3cc(C)c(=O)[nH]c3=O)C[C@@H]2O)cc1 | -5 | · | 0 | · | · | · | · | · | · | ·
CCOc1ccccc1CN1CCNC(=O)C1CC(=O)N(C)CCc1ccccn1 (stereo not drawn) | -20 | -9 | 54* | -10 | -6 | 8 | 60* | 6 | 18 | 1
COc1ccc2cc(C(c3nnnn3C3CCCC3)N3CCc4ccccc4C3)c(=O)[nH]c2c1 (stereo not drawn) | -2 | -12 | 46* | -6 | -23 | 11 | 39* | 3 | 3 | 13

Compound activity from PubChem BioAssay.
